In ChEMBL document CHEMBL4346672, “Antimicrobial and KPC/AmpC inhibitory activity of functionalized benzosiloxaboroles” (Eur J Med Chem, 2019):
In brackets after ≈: the same amount, converted by molar mass. Activity calls are given as the source filed them. No cut-off for these calls is given here.

System: Meyerozyma guilliermondii
Assay: Antifungal activity against Candida guilliermondii IBA 155 assessed as decrease in fungal cell growth at 0.78 to 12.5 mg/L incubated for 24 hrs by CLSI broth dilution method
Assay type: functional
Conditions: IBA 155, 24 h
Outline: (§1)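 Yeast broth dilution in RPMI 1640 with 2% glucose, compounds in DMSO. Yeasts pre-grown on Sabouraud dextrose agar. Growth read after 35 °C, 24 h.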

| MIC [µg/mL] | SMILES |
| --- | --- |
| 25 (≈ 128 µM) | C[Si]1(C)OB(O)c2ccc(F)cc21 |

System: Bordetella bronchiseptica
Assay: Antibacterial activity against Bordetella bronchiseptica ATCC 4617 assessed as diameter of zone inhibition measured after 18 hrs by CLSI disc diffusion method
Assay type: functional
Conditions: not given
Outline: (§2)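 Disc diffusion on Mueller-Hinton II agar. Compounds dissolved in DMSO. Strains stored at -80 °C and subcultured twice on tryptic soy agar before testing. Inhibition zones read after 35 °C, 18 h.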

| SMILES | diameter of the inhibition zone (DIZ) |
| --- | --- |
| C[Si]1(C)OB(O)c2ccc(F)cc21 | inactive |

System: Meyerozyma guilliermondii
Assay: Antifungal activity against Candida guilliermondii IBA 155 assessed as diameter of zone inhibition incubated for 24 hrs by CLSI disc diffusion method
Assay type: functional
Conditions: not given
Outline: (§3)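 Yeast disc diffusion on Mueller-Hinton agar supplemented with 2% glucose and 0.5 mg/L methylene blue. Compounds in DMSO. Yeasts subcultured on Sabouraud dextrose agar before testing. Zones read after 35 °C, 24 h.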

| SMILES | diameter of the inhibition zone (DIZ) [mm] |
| --- | --- |
| C[Si]1(C)OB(O)c2ccc(F)cc21 | 15 |

System: Enterococcus faecalis
Assay: Antibacterial activity against Enterococcus faecalis ATCC 29212 measured after 18 hrs by CLSI broth dilution method
Assay type: functional
Conditions: ATCC 29212, 18 h
Outline: (§4)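 Broth MIC in Mueller-Hinton II broth following CLSI, compounds dissolved in DMSO. Strains subcultured twice on tryptic soy agar before testing. Growth read after 35 °C, 18 h.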

| MIC [µg/mL] | SMILES |
| --- | --- |
| 200 (≈ 1020 µM) | C[Si]1(C)OB(O)c2ccc(F)cc21 |

System: Candida albicans
Assay: Antifungal activity against Candida albicans ATCC 90028 assessed as diameter of zone inhibition incubated for 24 hrs by CLSI disc diffusion method
Assay type: functional
Conditions: not given
Outline: as §3

| SMILES | diameter of the inhibition zone (DIZ) [mm] |
| --- | --- |
| C[Si]1(C)OB(O)c2ccc(F)cc21 | 13 |

System: Candida tropicalis
Assay: Antifungal activity against Candida tropicalis IBA 171 assessed as diameter of zone inhibition incubated for 24 hrs by CLSI disc diffusion method
Assay type: functional
Conditions: not given
Outline: as §3

| SMILES | diameter of the inhibition zone (DIZ) [mm] |
| --- | --- |
| C[Si]1(C)OB(O)c2ccc(F)cc21 | 11 |

System: Staphylococcus aureus
Assay: Antibacterial activity against Staphylococcus aureus ATCC 6538P measured after 18 hrs by CLSI broth dilution method
Assay type: functional
Conditions: not given
Outline: as §4

| MIC [µg/mL] | SMILES |
| --- | --- |
| 50 (≈ 255 µM) | C[Si]1(C)OB(O)c2ccc(F)cc21 |

System: Klebsiella pneumoniae
Assay: Antibacterial activity against Klebsiella pneumoniae ATCC 13883 measured after 18 hrs by CLSI broth dilution method
Assay type: functional
Conditions: ATCC 13883, 18 h
Outline: as §4

| MIC [µg/mL] | SMILES |
| --- | --- |
| > 400 | C[Si]1(C)OB(O)c2ccc(F)cc21 |

System: Enterococcus faecalis
Assay: Antibacterial activity against Enterococcus faecalis ATCC 29212 assessed as diameter of zone inhibition measured after 18 hrs by CLSI disc diffusion method
Assay type: functional
Conditions: not given
Outline: as §2

| SMILES | diameter of the inhibition zone (DIZ) |
| --- | --- |
| C[Si]1(C)OB(O)c2ccc(F)cc21 | inactive |

System: Burkholderia cepacia
Assay: Antibacterial activity against Burkholderia cepacia ATCC 25416 measured after 18 hrs by CLSI broth dilution method
Assay type: functional
Conditions: ATCC 25416, 18 h
Outline: as §4

| MIC [µg/mL] | SMILES |
| --- | --- |
| > 400 | C[Si]1(C)OB(O)c2ccc(F)cc21 |

System: Enterococcus faecium
Assay: Antibacterial activity against Enterococcus faecium ATCC 6057 assessed as diameter of zone inhibition measured after 18 hrs by CLSI disc diffusion method
Assay type: functional
Conditions: not given
Outline: as §2

| SMILES | diameter of the inhibition zone (DIZ) |
| --- | --- |
| C[Si]1(C)OB(O)c2ccc(F)cc21 | inactive |

System: Candida parapsilosis
Assay: Antifungal activity against Candida parapsilosis ATCC 22019 assessed as diameter of zone inhibition incubated for 24 hrs by CLSI disc diffusion method
Assay type: functional
Conditions: not given
Outline: as §3

| SMILES | diameter of the inhibition zone (DIZ) [mm] |
| --- | --- |
| C[Si]1(C)OB(O)c2ccc(F)cc21 | 11 |

System: Escherichia coli
Assay: Antibacterial activity against Escherichia coli ATCC 25922 assessed as fold reduction of MIC in presence of efflux pump inhibitor PAbetaN incubated for 18 hrs by CLSI broth microdilution method
Assay type: functional
Conditions: not given
Outline: (§5)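 MICs determined with and without PAβN at 50 mg/L in Mueller-Hinton broth containing 1 mM MgSO₄. 2-fold serial dilutions per CLSI. Fold change taken from the paired MICs after 35 °C, 18 h.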

| SMILES | fold change (FC) |
| --- | --- |
| C[Si]1(C)OB(O)c2ccc(F)cc21 | 16 |

System: Serratia marcescens
Conditions: ATCC 13880

| SMILES | DIZ |
| --- | --- |
| C[Si]1(C)OB(O)c2ccc(F)cc21 | inactive |

System: Serratia marcescens
Assay: Antibacterial activity against Serratia marcescens ATCC 13880 measured after 18 hrs by CLSI broth dilution method
Assay type: functional
Conditions: ATCC 13880, 18 h
Outline: as §4

| MIC [µg/mL] | SMILES |
| --- | --- |
| > 400 | C[Si]1(C)OB(O)c2ccc(F)cc21 |

System: Enterococcus faecium
Assay: Antibacterial activity against Enterococcus faecium ATCC 6057 measured after 18 hrs by CLSI broth dilution method
Assay type: functional
Conditions: ATCC 6057, 18 h
Outline: as §4

| MIC [µg/mL] | SMILES |
| --- | --- |
| 200 (≈ 1020 µM) | C[Si]1(C)OB(O)c2ccc(F)cc21 |

System: Burkholderia cepacia
Assay: Antibacterial activity against Burkholderia cepacia ATCC 25416 assessed as diameter of zone inhibition measured after 18 hrs by CLSI disc diffusion method
Assay type: functional
Conditions: not given
Outline: as §2

| SMILES | diameter of the inhibition zone (DIZ) |
| --- | --- |
| C[Si]1(C)OB(O)c2ccc(F)cc21 | inactive |

System: Acinetobacter baumannii
Assay: Antibacterial activity against Acinetobacter baumannii ATCC 19606 assessed as diameter of zone inhibition measured after 18 hrs by CLSI disc diffusion method
Assay type: functional
Conditions: not given
Outline: as §2

| SMILES | diameter of the inhibition zone (DIZ) |
| --- | --- |
| C[Si]1(C)OB(O)c2ccc(F)cc21 | inactive |

System: Pseudomonas aeruginosa
Assay: Antibacterial activity against Pseudomonas aeruginosa ATCC 27853 measured after 18 hrs by CLSI broth dilution method
Assay type: functional
Conditions: ATCC 27853, 18 h
Outline: as §4

| MIC [µg/mL] | SMILES |
| --- | --- |
| > 400 | C[Si]1(C)OB(O)c2ccc(F)cc21 |

System: Enterobacter cloacae
Assay: Antibacterial activity against Enterobacter cloacae DSM 6234 measured after 18 hrs by CLSI broth dilution method
Assay type: functional
Conditions: DSM 6234, 18 h
Outline: as §4

| MIC [µg/mL] | SMILES |
| --- | --- |
| > 400 | C[Si]1(C)OB(O)c2ccc(F)cc21 |

System: Proteus mirabilis
Assay: Antibacterial activity against Proteus mirabilis ATCC 12453 assessed as fold reduction of MIC in presence of efflux pump inhibitor PAbetaN incubated for 18 hrs by broth microdilution method
Assay type: functional
Conditions: not given
Outline: as §5

| SMILES | fold change (FC) |
| --- | --- |
| C[Si]1(C)OB(O)c2ccc(F)cc21 | 2 |

System: Bordetella bronchiseptica
Assay: Antibacterial activity against Bordetella bronchiseptica ATCC 4617 measured after 18 hrs by CLSI broth dilution method
Assay type: functional
Conditions: ATCC 4617, 18 h
Outline: as §4

| MIC [µg/mL] | SMILES |
| --- | --- |
| > 400 | C[Si]1(C)OB(O)c2ccc(F)cc21 |

System: Bacillus subtilis
Assay: Antibacterial activity against Bacillus subtilis ATCC 6633 assessed as diameter of zone inhibition measured after 18 hrs by CLSI disc diffusion method
Assay type: functional
Conditions: not given
Outline: as §2

| SMILES | diameter of the inhibition zone (DIZ) [mm] |
| --- | --- |
| C[Si]1(C)OB(O)c2ccc(F)cc21 | 14 |

System: Proteus mirabilis
Assay: Antibacterial activity against Proteus mirabilis ATCC 12453 assessed as diameter of zone inhibition measured after 18 hrs by CLSI disc diffusion method
Assay type: functional
Conditions: not given
Outline: as §2

| SMILES | diameter of the inhibition zone (DIZ) |
| --- | --- |
| C[Si]1(C)OB(O)c2ccc(F)cc21 | inactive |

System: Klebsiella pneumoniae
Assay: Antibacterial activity against Klebsiella pneumoniae ATCC 13883 assessed as fold reduction of MIC in presence of efflux pump inhibitor PAbetaN incubated for 18 hrs by broth microdilution method
Assay type: functional
Conditions: not given
Outline: as §5

| SMILES | fold change (FC) |
| --- | --- |
| C[Si]1(C)OB(O)c2ccc(F)cc21 | 8 |

System: Candida parapsilosis
Assay: Antifungal activity against Candida parapsilosis ATCC 22019 assessed as decrease in fungal cell growth at 0.78 to 12.5 mg/L incubated for 24 hrs by CLSI broth dilution method
Assay type: functional
Conditions: Lodderomyces parapsilosis, ATCC 22019, 24 h
Outline: as §1

| MIC [µg/mL] | SMILES |
| --- | --- |
| 25 (≈ 128 µM) | C[Si]1(C)OB(O)c2ccc(F)cc21 |

System: not listed separately
Assay: Dissociation constant, pKa1 of compound in 0.1 M NaOH by potentiometric analysis
Assay type: physicochemical
Conditions: not given

| pKa | SMILES |
| --- | --- |
| 7.3 | C[Si]1(C)OB(O)c2ccc(F)cc21 |

System: Staphylococcus aureus
Assay: Antibacterial activity against Staphylococcus aureus ATCC 6538P assessed as diameter of zone inhibition measured after 18 hrs by CLSI disc diffusion method
Assay type: functional
Conditions: not given
Outline: as §2

| SMILES | diameter of the inhibition zone (DIZ) [mm] |
| --- | --- |
| C[Si]1(C)OB(O)c2ccc(F)cc21 | 29 |

System: Escherichia coli
Assay: Antibacterial activity against Escherichia coli ATCC 25922 assessed as diameter of zone inhibition measured after 18 hrs by CLSI disc diffusion method
Assay type: functional
Conditions: not given
Outline: as §2

| SMILES | diameter of the inhibition zone (DIZ) |
| --- | --- |
| C[Si]1(C)OB(O)c2ccc(F)cc21 | inactive |

System: Stenotrophomonas maltophilia
Assay: Antibacterial activity against Stenotrophomonas maltophilia ATCC 13637 assessed as fold reduction of MIC in presence of efflux pump inhibitor PAbetaN incubated for 18 hrs by broth microdilution method
Assay type: functional
Conditions: not given
Outline: as §5

| SMILES | fold change (FC) |
| --- | --- |
| C[Si]1(C)OB(O)c2ccc(F)cc21 | 8 |

System: Klebsiella pneumoniae
Conditions: ATCC 13883

| SMILES | DIZ |
| --- | --- |
| C[Si]1(C)OB(O)c2ccc(F)cc21 | inactive |

System: Acinetobacter baumannii
Assay: Antibacterial activity against Acinetobacter baumannii ATCC 19606 measured after 18 hrs by CLSI broth dilution method
Assay type: functional
Conditions: ATCC 19606, 18 h
Outline: as §4

| MIC [µg/mL] | SMILES |
| --- | --- |
| 200 (≈ 1020 µM) | C[Si]1(C)OB(O)c2ccc(F)cc21 |

System: Stenotrophomonas maltophilia
Assay: Antibacterial activity against Stenotrophomonas maltophilia ATCC 13637 measured after 18 hrs by CLSI broth dilution method
Assay type: functional
Conditions: ATCC 13637, 18 h
Outline: as §4

| MIC [µg/mL] | SMILES |
| --- | --- |
| 200 (≈ 1020 µM) | C[Si]1(C)OB(O)c2ccc(F)cc21 |

System: Pichia kudriavzevii
Assay: Antifungal activity against Candida krusei ATCC 6258 assessed as diameter of zone inhibition incubated for 24 hrs by CLSI disc diffusion method
Assay type: functional
Conditions: not given
Outline: as §3

| SMILES | diameter of the inhibition zone (DIZ) [mm] |
| --- | --- |
| C[Si]1(C)OB(O)c2ccc(F)cc21 | 11 |

System: Proteus mirabilis
Assay: Antibacterial activity against Proteus mirabilis ATCC 12453 measured after 18 hrs by CLSI broth dilution method
Assay type: functional
Conditions: ATCC 12453, 18 h
Outline: as §4

| MIC [µg/mL] | SMILES |
| --- | --- |
| > 400 | C[Si]1(C)OB(O)c2ccc(F)cc21 |

System: Staphylococcus epidermidis
Assay: Antibacterial activity against Staphylococcus epidermidis ATCC 12228 assessed as diameter of zone inhibition measured after 18 hrs by CLSI disc diffusion method
Assay type: functional
Conditions: not given
Outline: as §2

| SMILES | diameter of the inhibition zone (DIZ) [mm] |
| --- | --- |
| C[Si]1(C)OB(O)c2ccc(F)cc21 | 26 |
